This note sets out measurements from ChEMBL document CHEMBL1153848, “Design and synthesis of azolopyrimidoquinolines, pyrimidoquinazolines as anti-oxidant, anti-inflammatory and analgesic activities” (2009).

SMILES strings stand for the structures. Activity calls are given as the source filed them.

A short description of experiment [1]: Antioxidant activity in Sprague-Dawley rat erythrocytes assessed as peroxyl radical-induced hemolysis after 1 hr. It counts as functional, Erythrocyte.
A short description of experiment [2]: Antioxidant activity assessed as ABTS radical scavenging activity at 2 mM. Type of experiment: functional. The procedure, abridged:
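ABTS radical scavenging, read as the fall in colour absorbance after MeOH/phosphate buffer (1:1) is added. % inhibition = (A_control − A_test)/A_control × 100. The negative control uses MeOH/phosphate buffer (1:1) in place of compound, the blank omits ABTS, and ascorbic acid is the positive control.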

In experiment [3] the test system is Rattus norvegicus. Nature of the experiment: Antiinflammatory activity in Sprague-Dawley rat assessed as protection against carrageenan-induced hind paw edema at 20 mg/kg, po administered 1 hr before carrageenan challenge measured after 1 hr. Type of experiment: functional. In a few lines: (§1)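 Adult female albino rats (150–180 g), fasted 18 h, six per group. Aqueous suspension in distilled water given orally at 20 mg/kg 1 h before subplantar injection of 0.1 mL 1% w/v carrageenan into the left hind paw. Vehicle controls got 0.5 mL water; diclofenac sodium 20 mg/kg po was the reference. Paw volume was measured by mercury plethysmometer before injection and hourly for 4 h. Inhibition = (Ec−Et)/Ec, with edema = (Vt−V0)/V0.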

The subject of experiment [4] is Rattus norvegicus. Nature of the experiment: Antiinflammatory activity in Sprague-Dawley rat assessed as protection against carrageenan-induced hind paw edema at 20 mg/kg, po administered 1 hr before carrageenan challenge measured after 2 hrs. Type of experiment: functional. The procedure, abridged: as §1
Experiment [5] concerns Rattus norvegicus. Nature of the experiment: Antiinflammatory activity in Sprague-Dawley rat assessed as protection against carrageenan-induced hind paw edema at 20 mg/kg, po administered 1 hr before carrageenan challenge measured after 3 hrs. Type of experiment: functional. The procedure, abridged:
as §1

The test system of experiment [6] is Mus musculus. Nature of the experiment: Central analgesic activity in Swiss albino mouse assessed as thermal stimuli reaction time at 20 mg/kg, po after 30 mins by hot plate method. Type of experiment: functional. The procedure, abridged: (§2)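 Swiss mice of both sexes (25–30 g), six per group, on a hot plate held at 53 ± 0.5 °C. Latency was timed to hind-paw licking or jumping, with a 60 s cut-off. It was measured before dosing, then at 15, 30, 60 and 90 min after an oral aqueous suspension at 20 mg/kg. Controls were untreated; oral diclofenac sodium 20 mg/kg was the reference.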

The subject of experiment [7] is Mus musculus. Nature of the experiment: Central analgesic activity in Swiss albino mouse assessed as thermal stimuli reaction time at 20 mg/kg, po after 60 mins by hot plate method. Type of experiment: functional. The procedure, abridged: as §2
Experiment [8] relates to Mus musculus. Nature of the experiment: Central analgesic activity in Swiss albino mouse assessed as thermal stimuli reaction time at 20 mg/kg, po after 90 mins by hot plate method. Type of experiment: functional. The procedure, abridged: as §2
For experiment [9], the system named is Mus musculus. Nature of the experiment: Peripheral analgesic activity in Swiss albino mouse assessed as protection against acetic acid-induced writhing response at 20 mg/kg, po administered 30 mins before acetic acid challenge measured after 30 mins relative to control. It counts as functional.
In experiment [10] the test system is Mus musculus. Nature of the experiment: Peripheral analgesic activity in Swiss albino mouse assessed as protection against acetic acid-induced writhing response at 20 mg/kg, po administered 30 mins before acetic acid challenge measured after 1 hr relative to control. It counts as functional.
Experiment [11] concerns Mus musculus. Put plainly: Peripheral analgesic activity in Swiss albino mouse assessed as protection against acetic acid-induced writhing response at 20 mg/kg, po administered 30 mins before acetic acid challenge measured after 2 hrs relative to control. It counts as functional.
Experiment [12] deals with Mus musculus. Put plainly: Peripheral analgesic activity in Swiss albino mouse assessed as protection against acetic acid-induced writhing response at 20 mg/kg, po administered 30 mins before acetic acid challenge measured after 3 hrs relative to control. It counts as functional.
A further experiment deals with Brain. Put plainly: Antioxidant activity in Sprague-Dawley rat brain assessed as inhibition of lipid peroxidation. It counts as functional, tissue-based.
A further experiment relates to Kidney. Nature of the experiment: Antioxidant activity in Sprague-Dawley rat kidney assessed as inhibition of lipid peroxidation. Type of experiment: functional, tissue-based.
A short description of experiment [13]: Protection against bleomycin-induced damage in calf thymus type 1 DNA assessed as absorbance at 532 nm after 1 hr. Details: concentration or dose not given beside the values. The procedure, abridged: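 Reaction mixture: calf thymus DNA 0.5 mg/mL, bleomycin sulfate 0.05 mg/mL, MgCl2 5 mM, […], sample at various concentrations; 37 °C for 1 h. Stopped with EDTA (0.1 M), then TBA (1% w/v) plus HCl (25% v/v), heated 80 °C 10 min. After centrifugation, DNA damage read as absorbance increase at 532 nm. L-ascorbic acid as positive control.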

As to `CC(=O)c1sc2nc3nc4c(c(-c5ccc(Cl)cc5)c3c(=O)n2c1C)CCC/C4=C/c1ccc(Cl)cc1`, the Activity is 6.06% in [1]; 46.7% in the experiment on Rattus norvegicus [3]; 44.2% in the experiment with Rattus norvegicus [4]; 39.2% in the experiment on Rattus norvegicus [5]; 7.54 min in the experiment on Mus musculus [6]; 8.61 min in the experiment on Mus musculus [7]. For the same compound, the Activity with Mus musculus [8] was found to be 12 min; in the experiment with Mus musculus [9] it was 43.5%; with Mus musculus [10], 49%; in the experiment with Mus musculus [11], 53.1%; in the experiment on Mus musculus [12], 38.4%. In addition, the inhibition in [2] is 40.7%. For the same compound, the result with Brain and in the experiment on Kidney was Active.
Take `CSc1nc2nc3c(c(-c4ccc(Cl)cc4)c2c(=O)[nH]1)CCC/C3=C/c1ccc(Cl)cc1`: the Activity in experiment [1] is recorded as 4.24%; with Rattus norvegicus [3] it was 50.1%; in the experiment on Rattus norvegicus [4], 56.2%; with Rattus norvegicus [5] it was 32.4%; in the experiment with Mus musculus [6], 8.42 min; in the experiment with Mus musculus [7] it was 10.41 min. Moreover, the Activity is listed as 10.67 min in the experiment on Mus musculus [8]; 50.4% with Mus musculus [9]; 52% in the experiment with Mus musculus [10]; 55.5% with Mus musculus [11]; 37.6% with Mus musculus [12]. For the same compound, the inhibition in experiment [2] turned out to be 33.3%. In addition, the result with Brain and with Kidney was Active.
In the case of `Cc1c(C(=O)/C=C/c2ccccc2)sc2nc3nc4c(c(-c5ccc(Cl)cc5)c3c(=O)n12)CCC/C4=C/c1ccc(Cl)cc1`, the Activity in [1] was 4.54%; in experiment [13] it was 0.035. Also, the inhibition in [2] was 38.9%. The result with Brain and in the experiment on Kidney was Active.
`O=C1O[C@H]([C@@H](O)CO)C(O)=C1O`: the Activity in experiment [13] worked out at 0.02.
For the compound `O=c1[nH]c(=S)[nH]c2c1C(c1ccccc1)C1=C(N2)/C(=C/c2ccccc2)CCC1` (stereo not given), the Activity in experiment [1] came out at 35.75%; in experiment [13], 0.025; with Rattus norvegicus [3] it was 49%; with Rattus norvegicus [4], 53.2%; with Rattus norvegicus [5], 41%; in the experiment on Mus musculus [6] it was 9.42 min. Moreover, the Activity in the experiment on Mus musculus [7] was found to be 10.41 min; in the experiment with Mus musculus [8], 11.67 min; with Mus musculus [9], 61.2%; with Mus musculus [10], 65.1%; in the experiment with Mus musculus [11], 69.2%; with Mus musculus [12] it was 50.1%. Also, the inhibition in experiment [2] was found to be 81.5%. Also, the result in the experiment on Brain and in the experiment with Kidney was Active.
`O=c1[nH]c(=S)[nH]c2c1C(c1ccc(Cl)cc1)C1=C(N2)/C(=C/c2ccc(Cl)cc2)CCC1` (stereo not given): the Activity in [1] came to 12.72%; with Rattus norvegicus [3], 56.3%; in the experiment on Rattus norvegicus [4] it was 62%; with Rattus norvegicus [5], 40.2%; in the experiment on Mus musculus [6], 9.42 min; in the experiment with Mus musculus [7], 10.41 min. Further, the Activity in the experiment with Mus musculus [8] worked out at 11.67 min; in the experiment on Mus musculus [9] it was 60.4%; with Mus musculus [10] it was 69%; in the experiment on Mus musculus [11], 74.3%; in the experiment with Mus musculus [12] it was 47.3%. Also, the inhibition in experiment [2] turned out to be 59.3%. Moreover, the outcome in the experiment on Brain and in the experiment with Kidney was Active.
Turning to `CC(=O)C(Sc1nc2nc3c(c(-c4ccc(Cl)cc4)c2c(=O)[nH]1)CCC/C3=C/c1ccc(Cl)cc1)C(C)=O`, the Activity is 7.87% in experiment [1]; 46.3% with Rattus norvegicus [3]; 48.6% in the experiment on Rattus norvegicus [4]; 38.6% with Rattus norvegicus [5]; 8.68 min in the experiment on Mus musculus [6]; 9.8 min in the experiment with Mus musculus [7]. In addition, the Activity is on record as 10.4 min in the experiment on Mus musculus [8]; 46% in the experiment with Mus musculus [9]; 54% in the experiment on Mus musculus [10]; 56.6% in the experiment with Mus musculus [11]; 37.3% with Mus musculus [12]. Besides, in experiment [2], the inhibition is 42.6%. Further, the outcome with Brain and in the experiment with Kidney was Active.
`CCn1c(SC)nc2nc3c(c(-c4ccc(Cl)cc4)c2c1=O)CCC/C3=C/c1ccc(Cl)cc1`: the results for the Activity in experiment [1] and in experiment [13] were 3.93% and 0.021, respectively. Further, in experiment [2], the inhibition was 37%. Further, the result in the experiment on Brain and in the experiment with Kidney was Active.
With `COc1ccc(/C=C2\CCCC3=C2Nc2[nH]c(=S)[nH]c(=O)c2C3c2ccc(OC)cc2)cc1` (stereo not given), the Activity in experiment [1] amounted to 8.18%; in the experiment with Rattus norvegicus [3], 59.5%; in the experiment with Rattus norvegicus [4] it was 62.4%; with Rattus norvegicus [5] it was 46.5%; in the experiment on Mus musculus [6], 9.84 min; in the experiment on Mus musculus [7], 11.62 min. In addition, the Activity is reported as 11.88 min in the experiment on Mus musculus [8]; 69% with Mus musculus [9]; 74% in the experiment on Mus musculus [10]; 75.4% with Mus musculus [11]; 58.2% in the experiment with Mus musculus [12]. In experiment [2], the inhibition stood at 66.7%. Also, the result in the experiment with Brain and in the experiment with Kidney was Active.
Consider `C/C(=N/NC(N)=S)c1sc2nc3nc4c(c(-c5ccc(Cl)cc5)c3c(=O)n2c1C)CCC/C4=C/c1ccc(Cl)cc1`, for which the Activity in experiment [1] came out at 6.21%; in experiment [13] it was 0.065. Further, in experiment [2], the inhibition is 63%. Also, the result in the experiment on Brain and in the experiment on Kidney was Active.
`O=c1/c(=C/c2ccccc2)sc2nc3nc4c(c(-c5ccc(Cl)cc5)c3c(=O)n12)CCC/C4=C/c1ccc(Cl)cc1`: the Activity came to 5.75% in experiment [1]; 59.8% in the experiment on Rattus norvegicus [3]; 59.3% in the experiment on Rattus norvegicus [4]; 42.3% with Rattus norvegicus [5]; 9.16 min in the experiment with Mus musculus [6]; 10.78 min in the experiment on Mus musculus [7]. The Activity in the experiment on Mus musculus [8] is 11.08 min; in the experiment on Mus musculus [9], 73.2%; with Mus musculus [10] it was 76%; with Mus musculus [11] it was 77.2%; in the experiment with Mus musculus [12] it was 60.3%. Also, the inhibition in experiment [2] was found to be 40.7%. For the same compound, the outcome with Brain and with Kidney was Active.
